Assay results as given in PMC4040673 (Cell Death & Disease, 2014).
Blank lines part the entries; values can stand above or below the molecule they belong to.

Experiments:
HT-22 cells [1] = assay: Annexin-V-FITC/PI flow cytometry in glutamate-treated HT-22 cells; format: cell-based, mouse; settings: siRNA transfected; glutamate 2 mM
Outline: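 HT-22 cells grown at 37 °C, 5% CO2 in DMEM with 10% heat-inactivated calf serum. Transfected with scrambled or mouse CypA siRNA (Lipofectamine-2000), then given 2 mM glutamate. Stained with Annexin-V-FITC/PI by kit and run on a FACScan: FITC excited at 488 nm, emission 530±40 nm; PI excited at 488 nm, emission 680±30 nm. Experiments repeated at least three times.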

HT-22 cells [2] = assay: Cell viability; format: cell-based, mouse; settings: siRNA transfected (Lipofectamine-2000), glutamate 2 mM, 12 h
Outline: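 HT-22 cells seeded at 10 000 cells/well in 96-well plates, in DMEM with 10% heat-inactivated calf serum at 37 °C. siRNA transfected with Lipofectamine-2000, then exposed to 2 mM glutamate for 12 h. MTT at 0.5 mg/ml for 1 h; absorbance read at 570 nm with 630 nm reference. Controls set to 100%. At least three repeats, n=8 per condition.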

AIF = format: cell-based, mouse; settings: peptide 50 μM or siRNA transfected; glutamate 2 mM, 12 h
Outline: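 HT-22 cells carried siRNA (Lipofectamine-2000) or 50 μM peptide (cationic lipid protein-transfection reagent) and were seeded on chamber slides. Exposed to 2 mM glutamate for 12–14 h. Fixed in 4% paraformaldehyde, permeabilised with 0.04% Triton X, and immunostained for AIF with Alexa 568/488 secondaries and DAPI. Imaged by confocal laser scanning with a 63× 1.4-NA oil objective.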

CypA [3] = assay: siRNA knockdown of CypA; format: cell-based, mouse; settings: HT-22, RT-PCR and immunoblotting
Outline: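 HT-22 cells transfected with scrambled or mouse CypA siRNA (Lipofectamine-2000). One-step RT-PCR on total RNA, GAPDH as reference: cDNA step 60 °C 30 min, 95 °C 2 min, then 30 cycles of 95 °C 30 s, 57 °C 1 min, 70 °C 2 min. Lysates run on SDS-PAGE and blotted to PVDF. Primary antibody overnight at 4 °C, HRP secondary 1:2500, chemiluminescence; tubulin or actin as loading control.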

HT-22 cells [4] = assay: Real-time impedance; format: cell-based, mouse; settings: siRNA transfected; glutamate 2 mM, ~15 h, n=8
HT-22 cells [5] = assay: Cell viability of glutamate-treated HT-22 cells in medium without Ca2+; format: cell-based, mouse; settings: glutamate 2 mM, 12–14 h, n=4
HT-22 cells [6] = assay: Intracellular Ca2+; format: cell-based, mouse; settings: glutamate 12 h, Fluo-4; n = 8
Outline: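 Transfected HT-22 cells seeded in 96-well plates and grown 24 h, then treated with 2 mM glutamate for 12 h. Fluo-4 AM (5 μM) added to the medium for 30 min. After washing, fluorescence read on a plate reader at excitation 485 nm and emission 520 nm.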

tAIF = assay: SPR binding of peptides to tAIF; parameters: species or system mouse; settings: direct binding to immobilized protein, applied concentration range
CypA [7] = target: CypA (Homo sapiens, UniProt P62937); assay: SPR direct binding to immobilized CypA
[8] = test system: isolated mitochondria from HT-22 cells; assay: CCCP-induced depolarization / MPT pore opening in isolated HT-22 mitochondria; format: cell-based, mouse; settings: 50 μM CCCP
Outline: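 Then treated with 50 μM CCCP protonophore. Δψm followed with 20 nM DiOC6(3) on a fluorescence plate reader. Measurements in triplicate, representative of at least three independent experiments.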

Sequence of CypA (Homo sapiens, UniProt P62937) (P62937 whole entry): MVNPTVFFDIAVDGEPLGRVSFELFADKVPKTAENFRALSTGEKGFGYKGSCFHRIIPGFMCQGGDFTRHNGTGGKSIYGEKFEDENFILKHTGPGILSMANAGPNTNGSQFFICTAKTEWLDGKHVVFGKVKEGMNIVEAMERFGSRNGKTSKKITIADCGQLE

Molecule: siCypA: mouse siRNA targeting CypA: siCypAFw 5′-CUGAAUGGCUGGAUGGCAA-3′ and siCypARev 5′-UUGCCAUCCAGCCAUUCAG-3′ (chemistry not given here)
protection against glutamate-induced cell death by siRNA, Annexin-V/PI (HT-22 cells [1]): full protection
protection against glutamate-induced cell death by siRNA, MTT (HT-22 cells [2]): full protection
glutamate-induced nuclear translocation of AIF (AIF): very weak nuclear AIF staining
CypA expression after siRNA (CypA [3]): significantly reduced
protection against glutamate-induced cell death by siRNA, impedance (HT-22 cells [4]): full protection
protective effect combined with depletion of extracellular Ca2+ (HT-22 cells [5]): additive protective effects to depletion of extracellular Ca^2+

Molecule: N[C@@H](CCC(=O)O)C(=O)O [Glutamate]
intracellular Ca2+ concentration induced by glutamate (HT-22 cells [6]): dose-dependent increase

affinity to tAIF (in words) (tAIF): No affinity to tAIF was detected
affinity for CypA (in words) (CypA [7]): very weak affinity
fold lower affinity for CypA compared with AIF(370–394) (CypA [7]; ratio of KD values): 1000 fold
Molecule: ILPEYLSNWTMEKVRREG [AIF(343–360)]

Molecule: N#CC(C#N)=NNc1cccc(Cl)c1 [CCCP, carbonyl cyanide m-chlorophenyl hydrazone]
loss of Δψm induced by CCCP [8]: strong loss of Δψm
